Laboratory results taken from ChEMBL document CHEMBL1275442, “Pharmacokinetics and tissue distribution of anidulafungin in rats” (Antimicrob Agents Chemother, 2008).

What was measured:
[1] = Tmax in F344 rat muscle at 5 mg/kg, iv administered as single bolus dose by HPLC method; assay type: ADME, organism-based, Muscle tissue; parameters: dose 5 mg/kg, route intravenous
In short: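 F344 males, 10 to 11 weeks old and 223.6 to 243.8 g, got a single 5 mg/kg iv dose of [14C]anidulafungin over about 5 min. Plasma and tissues were collected predose and at 0.083 to 72 h, n = 3 per time point. Parent drug was quantified by HPLC-UV, with LLOQ/ULOQ of 20/5,120 ng/ml in plasma and 220/56,320 ng/g in tissue. Noncompartmental parameters came from a composite mean concentration-time profile.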

Liver [2] = assay: Tmax in F344 rat liver assessed as total compound-derived radioactivity at 5 mg/kg, iv administered as single bolus dose […]; assay type: ADME, organism-based; parameters: dose 5 mg/kg, route intravenous; conditions: in vivo
In short: (§1)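 Male F344 rats, 10 to 11 weeks old and 223.6 to 243.8 g, got one iv dose of [14C]anidulafungin at 5 mg/kg over about 5 min. Blood, CSF, kidney, liver, lung, quadriceps, spleen and skin were sampled predose and at 0.083 to 72 h, 3 rats per time. Total radioactivity (parent plus metabolites) was measured by liquid scintillation counting. Parameters were noncompartmental, from a composite mean profile.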

Liver [3] = assay: Half life in F344 rat liver assessed as total compound-derived radioactivity at 5 mg/kg, iv administered as single bolus dose […]; assay type: ADME, organism-based; parameters: dose 5 mg/kg, route intravenous; conditions: in vivo; in short: as §1
Muscle tissue = assay: AUC (0 to infinity) in F344 rat muscle assessed as total compound-derived radioactivity per gram of tissue at 5 mg/kg, iv administered as single bolus dose […]; assay type: ADME, organism-based; parameters: time infinity, dose 5 mg/kg, route intravenous; conditions: in vivo
In short: (§2)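 Same F344 study: single 5 mg/kg IV [¹⁴C]anidulafungin given over about 5 min. Total drug-derived radioactivity (parent plus metabolites) counted by liquid scintillation, in […]. Noncompartmental analysis of the composite mean profile.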

Cerebrospinal fluid [4] = assay: Drug level in Long Evans rat cerebrospinal fluid assessed as radioactivity per gram of tissue at 5 mg/kg, iv administered as single bolus dose measured 12 hrs postdose by autoradiography; assay type: ADME, organism-based; parameters: dose 5 mg/kg, route intravenous; conditions: in vivo
In short: (§3)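 Male pigmented Long Evans (HsdBlu:LE) rats, 7.5 weeks old, 202 to 217 g, single iv [¹⁴C]anidulafungin; one rat per sampling time. Euthanized by isoflurane and cardiac-puncture exsanguination. Sagittal whole-body sections quantified by phosphorimaging autoradiography, single samples corrected for section thickness across multiple sections per tissue. Concentrations (μg eq/g drug-derived radioactivity) interpolated from least-squares standard curves per scan.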

Spleen = assay: Drug level in Long Evans rat spleen assessed as radioactivity per gram of tissue at 5 mg/kg, iv administered as single bolus dose measured 72 hrs postdose by autoradiography; assay type: ADME, organism-based; parameters: dose 5 mg/kg, route intravenous; conditions: in vivo
In short: (§4)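 Male pigmented Long Evans (HsdBlu:LE) rats, 7.5 weeks old and 202 to 217 g, got a single iv dose of [14C]anidulafungin at 5 mg/kg. One rat per time point (0.5, 6, 12, 24, 72, 168 h) was euthanised by isoflurane and cardiac-puncture exsanguination. Sagittal whole-body sections were quantified by phosphorimaging. Samples were thickness-corrected, and concentrations (μg eq/g) were interpolated from least-squares standard curves.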

Lung [5] = assay: AUC (0 to infinity) in F344 rat lung at 5 mg/kg, iv administered as single bolus dose; assay type: ADME, organism-based; parameters: time infinity, dose 5 mg/kg, route intravenous; conditions: in vivo
In short: (§5)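 Male F344 rats, 10–11 weeks, 223.6–243.8 g, given one IV dose of [¹⁴C]anidulafungin, 5 mg/kg, over about 5 min. Tissues and blood sampled at 0.083–72 h (n = 3 rats per time). Parent drug measured by HPLC; LLOQ/ULOQ were 20/5,120 ng/ml for plasma and 220/56,320 ng/g for tissue. Noncompartmental parameters taken from the composite mean profile.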

Blood [6] = assay: AUC (0 to 24 hrs) in F344 rat blood assessed as total compound-derived radioactivity per gram of tissue at 5 mg/kg, iv administered as single bolus dose […]; assay type: ADME, organism-based; parameters: time < 24 hr, dose 5 mg/kg, route intravenous; conditions: in vivo; in short: as §2
Liver [7] = assay: Drug level in Long Evans rat liver assessed as low disposition of radioactivity per gram of tissue at 5 mg/kg, iv administered as single bolus dose measured 168 hrs postdose by autoradiography; assay type: ADME, organism-based; parameters: dose 5 mg/kg, route intravenous; conditions: in vivo; in short: as §3
Plasma [8] = assay: AUC (0 to 24 hrs) in F344 rat plasma assessed as total compound-derived radioactivity per gram of tissue at 5 mg/kg, iv administered as single bolus dose […]; assay type: ADME, organism-based; parameters: time < 24 hr, dose 5 mg/kg, route intravenous; conditions: in vivo; in short: as §2
[9] = Drug level in Long Evans rat eye assessed as radioactivity per gram of tissue at 5 mg/kg, iv administered as single bolus dose measured 72 hrs postdose by autoradiography; assay type: ADME, organism-based; parameters: dose 5 mg/kg, route intravenous; conditions: in vivo; in short: as §3
Plasma [10] = assay: Half life in F344 rat plasma assessed as total compound-derived radioactivity at 5 mg/kg, iv administered as single bolus dose […]; assay type: ADME, organism-based; parameters: dose 5 mg/kg, route intravenous; conditions: in vivo; in short: as §1
[11] = Cmax in F344 rat plasma at 5 mg/kg, iv administered as single bolus dose after 5 min by HPLC method; assay type: ADME, organism-based; parameters: dose 5 mg/kg, route intravenous; in short: as §5
Kidney [12] = assay: Drug level in Long Evans rat kidney assessed as low disposition of radioactivity per gram of tissue at 5 mg/kg, iv administered as single bolus dose measured 24 hrs postdose by autoradiography; assay type: ADME, organism-based; parameters: dose 5 mg/kg, route intravenous; conditions: in vivo; in short: as §3
Kidney [13] = assay: Drug level in Long Evans rat kidney assessed as low disposition of radioactivity per gram of tissue at 5 mg/kg, iv administered as single bolus dose measured 168 hrs postdose by autoradiography; assay type: ADME, organism-based; parameters: dose 5 mg/kg, route intravenous; conditions: in vivo; in short: as §3
Zone of skin [14] = assay: AUC (0 to infinity) in F344 rat skin assessed as total compound-derived radioactivity per gram of tissue at 5 mg/kg, iv administered as single bolus dose […]; assay type: ADME, organism-based; parameters: time infinity, dose 5 mg/kg, route intravenous; conditions: in vivo; in short: as §2
Cerebrospinal fluid [15] = assay: Drug level in Long Evans rat cerebrospinal fluid assessed as radioactivity per gram of tissue at 5 mg/kg, iv administered as single bolus dose measured 6 hrs postdose by autoradiography; assay type: ADME, organism-based; parameters: dose 5 mg/kg, route intravenous; conditions: in vivo; in short: as §3
Liver [16] = assay: Drug level in Long Evans rat liver assessed as low disposition of radioactivity per gram of tissue at 5 mg/kg, iv administered as single bolus dose measured 12 hrs postdose by autoradiography; assay type: ADME, organism-based; parameters: dose 5 mg/kg, route intravenous; conditions: in vivo; in short: as §3
[17] = Drug level in Long Evans rat eye assessed as radioactivity per gram of tissue at 5 mg/kg, iv administered as single bolus dose measured 12 hrs postdose by autoradiography; assay type: ADME, organism-based; parameters: dose 5 mg/kg, route intravenous; conditions: in vivo; in short: as §3
Blood [18] = assay: Cmax in F344 rat blood assessed as total compound-derived radioactivity per gram of tissue at 5 mg/kg, iv administered as single bolus dose […]; assay type: ADME, organism-based; parameters: dose 5 mg/kg, route intravenous; conditions: in vivo; in short: as §2
Zone of skin [19] = assay: Drug level in Long Evans rat skin assessed as radioactivity per gram of tissue at 5 mg/kg, iv administered as single bolus dose measured 0.5 hrs postdose by autoradiography; assay type: ADME, organism-based; parameters: dose 5 mg/kg, route intravenous; conditions: in vivo; in short: as §4
Lung [20] = assay: Tmax in F344 rat lung assessed as total compound-derived radioactivity at 5 mg/kg, iv administered as single bolus dose […]; assay type: ADME, organism-based; parameters: dose 5 mg/kg, route intravenous; conditions: in vivo; in short: as §1
Lung [21] = assay: Drug level in Long Evans rat lung assessed as radioactivity per gram of tissue at 5 mg/kg, iv administered as single bolus dose measured 24 hrs postdose by autoradiography; assay type: ADME, organism-based; parameters: dose 5 mg/kg, route intravenous; conditions: in vivo; in short: as §3
Lung [22] = assay: Drug level in Long Evans rat lung assessed as radioactivity per gram of tissue at 5 mg/kg, iv administered as single bolus dose measured 168 hrs postdose by autoradiography; assay type: ADME, organism-based; parameters: dose 5 mg/kg, route intravenous; conditions: in vivo; in short: as §3
Liver [23] = assay: AUC (0 to 24 hrs) in F344 rat liver assessed as total compound-derived radioactivity per gram of tissue at 5 mg/kg, iv administered as single bolus dose […]; assay type: ADME, organism-based; parameters: time < 24 hr, dose 5 mg/kg, route intravenous; conditions: in vivo; in short: as §2
Kidney [24] = assay: Cmax in F344 rat kidney assessed as total compound-derived radioactivity per gram of tissue at 5 mg/kg, iv administered as single bolus dose after 30 mins by HPLC method; assay type: ADME, organism-based; parameters: dose 5 mg/kg, route intravenous; conditions: in vivo, 0.5 h; in short: as §2

SMILES: CCCCCOc1ccc(-c2ccc(-c3ccc([14C](=O)N[C@H]4C[C@@H](O)[C@@H](O)NC(=O)[C@@H]5[C@@H](O)[C@@H](C)CN5C(=O)[C@H]([C@@H](C)O)NC(=O)[C@H]([C@H](O)[C@@H](O)c5ccc(O)cc5)NC(=O)[C@@H]5C[C@@H](O)CN5C(=O)[C@H]([C@@H](C)O)NC4=O)cc3)cc2)cc1 [14C-ANIDULAFUNGIN]
- Tmax [1]: 30 min
- Tmax (Liver [2]): 8 h
- t1/2 (Liver [3]): 69.2 h
- AUC (Muscle tissue): 139.22 ugequiv.hr/g
- Drug uptake (Cerebrospinal fluid [4]): 3.82 ugequiv
- Drug uptake (Spleen): 4.37 ugequiv
- AUC (Lung [5]): 638.21 µg·h/g
- AUC (Blood [6]): 203.14 ugequiv.hr/g
- Drug uptake (Liver [7]): 1.83 ugequiv
- AUC (Plasma [8]): 131.77 ugequiv.hr/g
- Drug uptake [9]: 0.72 ugequiv
- t1/2 (Plasma [10]): 37.4 h
- Cmax [11]: 5250 ng/mL
- Drug uptake (Kidney [12]): 4.41 ugequiv
- Drug uptake (Kidney [13]): 0.7 ugequiv
- AUC (Zone of skin [14]): 326.92 ugequiv.hr/g
- Drug uptake (Cerebrospinal fluid [15]): 5.54 ugequiv
- Drug uptake (Liver [16]): 15.03 ugequiv
- Drug uptake [17]: 1.36 ugequiv
- Cmax (Blood [18]): 14.78 ugequiv/g
- Drug uptake (Zone of skin [19]): 5.42 ugequiv
- Tmax (Lung [20]): 4.98 min
- Drug uptake (Lung [21]): 8.05 ugequiv
- Drug uptake (Lung [22]): 0.96 ugequiv
- AUC (Liver [23]): 1346.94 ugequiv.hr/g
- Cmax (Kidney [24]): 19.63 ugequiv/g
